MIN6 prolif = MIN6 beta-cell proliferation induction | 0.29% of 330,000 active | proliferation, % at 10 µM | MIN6 cells proliferation, ATPlite luminescence, 48 h; cells starved in 0.2% serum; 100% = growth in 10% serum;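 active = compounds whose signal lies at least 3.5 SD above the mean of all wells on their plate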;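 also: 0% = DMSO-treated cells in low-serum medium and 100% = 10% serum control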
TMEM16A inh = inhibitors of mouse TMEM16A calcium-activated chloride channel; AID 588511; normalized B-score (activity score, 25-100; higher = stronger inhibition) at 10 µM; 1.2% of 310,000 active; HEK293 TMEM16A/YFP iodide influx fluorescence, ionomycin;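 active = ratio plate-corrected score three or more library SD toward inhibition, starting fluorescence score within five deviations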;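 also: score derived from kinetic fluorescence span divided by baseline fluorescence per well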
TMEM16A act = mouse TMEM16A channel activation, primary screen; B-score at 10 µM; 0.3% of 340,000 active; Q8BHY3; HEK293 TMEM16A/YFP-H148Q/I152L, iodide quench fluorescence; active compounds read low;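 active = fluorescence-ratio B-score plate-corrected deviation score at least 3 library SD below zero, with starting fluorescence score within 5 deviations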;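 also: channel opened by trigger with iodide after compound preincubation; score built on the fluorescence ratio of max minus min over baseline; more negative score means more quench and so TMEM16A activation or potentiation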
MC4R antag cAMP = antagonists of human melanocortin 4 receptor (MC4R); P32245; MC4R-expressing cells, MTII-stimulated cAMP, LANCE TR-FRET; inhibition, % at 6.5 µM; 0.48% of 360,000 active;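 active = inhibition above its plate's cutoff, the mean of tested wells on that plate plus 3 SD, cut at about 29% in these data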;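 also: 0% = Melanotan II alone and 100% = Melanotan II plus saturating MCL0020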
Target sequence (P32245 whole entry, looked up): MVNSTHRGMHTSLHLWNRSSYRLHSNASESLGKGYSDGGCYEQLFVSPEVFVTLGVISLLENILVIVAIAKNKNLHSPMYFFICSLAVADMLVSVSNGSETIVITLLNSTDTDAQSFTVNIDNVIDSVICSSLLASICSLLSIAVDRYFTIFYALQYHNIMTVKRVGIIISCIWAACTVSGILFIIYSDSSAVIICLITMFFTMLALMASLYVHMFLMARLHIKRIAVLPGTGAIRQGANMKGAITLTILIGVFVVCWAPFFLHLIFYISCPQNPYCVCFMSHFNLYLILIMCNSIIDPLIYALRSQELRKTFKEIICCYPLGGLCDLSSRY
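material = U2OS cells stably expressing human melanocortin 4 receptor (MC4R) | also added = Melanotan II challenge | dosing = single nominal compound dose of 6.5 µM | detection = TR-FRET with Eu-cAMP and labeled anti-cAMP, 671 nm | replication = singlicate | timing = compound 30 min, challenge 1 h, detection 1 h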
MC4R ag barr = activates human MC4R beta-arrestin recruitment | P32245 | U2OS MC4R beta-arrestin complementation, luminescence; percent of melanotan II response, DMSO zero | activation, % at 8.9 µM | 0.98% of 360,000 active | AID 540308;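 active = activation above a per-plate cutoff, the mean activation of sample wells on that plate plus 3 SD, cut at about 8% in these data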
HTR2A ag = activates the mouse 5-HT2A serotonin receptor | P35363 | CHO-K1 mHTR2A beta-arrestin complementation, luminescence; percent of 30 µM serotonin response | activation, % at 7.6 µM | 0.66% of 360,000 active | AID 624169;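 active = activation above a run cutoff, the mean activation of all tested compounds plus 3 SD, cut at about 14% in these data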;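 also: 0% = plate median of compound wells and 100% = 30 µM serotonin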
MC4R barr conf = human MC4R beta-arrestin agonism confirmation; 31% of 2,400 active; U2OS MC4R beta-arrestin recruitment, luminescence; scaled DMSO 0%, Melanotan II 100%; shares compounds with MC4R ag barr; activation, % at 8.9 µM;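 active = mean activation across replicates above the hit cutoff set in the earlier primary screen, cut at about 8% in these data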
MOR-DOR barr ag = counter-screen for MC4R agonists: agonists of mu-delta opioid heterodimer | shares compounds with MC4R ag barr | U2OS PathHunter beta-arrestin, beta-gal luminescence; percent of deltorphin B response, DMSO zero | activation, % at 9.2 µM | 5.8% of 2,400 active | AID 602194;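 active = mean activation across replicates exceeds the hit threshold derived in the earlier primary screen, cut at about 18% in these data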;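 also: 100% = deltorphin B at 0.9 µM final and 0% = DMSO alone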
The depositor's hits bear a star. The list is not random: actives were taken first. Their share in the collection is about 3.4%.

How did O=S1(=O)N[C@@H](Cc2ccccc2)COc2cc(N3CCN(Cc4ccccc4F)CC3)ccc21 do in these assays?
HTR2A ag: 3

What do the screens show for `CCOc1ccc(-c2nc3scc(-c4cccs4)c3c(=O)[nH]2)cc1`?
MIN6 prolif: -1; TMEM16A inh: inactive; TMEM16A act: inactive; MC4R antag cAMP: -2; MC4R ag barr: 28*; HTR2A ag: 6; MC4R barr conf: 12*; MOR-DOR barr ag: 2

Results for COC1CCN(C(=O)C2CCC(=O)N(C3CCCCCC3)C2)CC1 (centres undefined) ?
MIN6 prolif: -1; TMEM16A inh: inactive; TMEM16A act: inactive; MC4R antag cAMP: 6; MC4R ag barr: 0; HTR2A ag: -3

How did O=C(N/N=C/c1c[nH]c2ccccc12)C1CC1(c1ccccc1)c1ccccc1 (centres undefined) do in these assays?
MIN6 prolif: 0; TMEM16A inh: inactive; TMEM16A act: inactive; MC4R antag cAMP: 13; MC4R ag barr: 19*; HTR2A ag: 3; MC4R barr conf: 16*; MOR-DOR barr ag: 8

How did Cc1cc(NC(=O)CN2C(=O)S/C(=C\c3ccccc3)C2=O)no1 do in these assays?
MIN6 prolif: 1; TMEM16A inh: inactive; TMEM16A act: inactive; MC4R antag cAMP: -3; MC4R ag barr: 26*; HTR2A ag: 3; MC4R barr conf: 4; MOR-DOR barr ag: 9

What do the screens show for `C/C(Cl)=C/Cn1c(SCC(C)C)nc2c1c(=O)[nH]c(=O)n2C`?
MIN6 prolif: 3; TMEM16A inh: inactive; TMEM16A act: inactive; MC4R antag cAMP: 3; MC4R ag barr: 0; HTR2A ag: -3

What do the screens show for `CCN(CC)S(=O)(=O)c1ccc(N2CCOCC2)c(NC(=O)c2cccc3ccccc23)c1`?
MIN6 prolif: -2; TMEM16A inh: inactive; TMEM16A act: inactive; MC4R antag cAMP: 6; MC4R ag barr: -2; HTR2A ag: 3

What do the screens show for `Cc1cc(OC(C)C(=O)NCc2ccccn2)c2c(C)c(Cc3ccccc3)c(=O)oc2c1` (centres undefined)?
MIN6 prolif: -2; TMEM16A inh: inactive; TMEM16A act: inactive; MC4R antag cAMP: 11; MC4R ag barr: 11*; HTR2A ag: 5; MC4R barr conf: 1; MOR-DOR barr ag: 2

What do the screens show for `COc1ccccc1CNC(=O)CN1C(=O)NC2(CCCCCC2)C1=O`?
MIN6 prolif: -3; TMEM16A act: inactive; MC4R antag cAMP: 4; MC4R ag barr: -1; HTR2A ag: 3

Results for Cc1cccc2sc(NC(=O)C3CCCN(S(=O)(=O)c4cccc5nonc45)C3)nc12 (centres undefined) ?
MIN6 prolif: 0; TMEM16A inh: inactive; TMEM16A act: inactive; MC4R antag cAMP: 6; MC4R ag barr: 9.9*; HTR2A ag: -1; MC4R barr conf: 3; MOR-DOR barr ag: 7

Results for Cc1ccc(Oc2nnc(-c3ccccc3)cc2C#N)cc1 ?
MIN6 prolif: -4; TMEM16A inh: inactive; TMEM16A act: inactive; MC4R antag cAMP: 6; MC4R ag barr: 27*; HTR2A ag: 4; MC4R barr conf: 5; MOR-DOR barr ag: 9

What do the screens show for `N=C1C(c2nc(-c3ccc(F)cc3)cs2)=C(O)CN1Cc1ccc(Cl)cc1`?
MIN6 prolif: -2; TMEM16A inh: inactive; TMEM16A act: inactive; MC4R antag cAMP: 11; MC4R ag barr: 14*; HTR2A ag: 7; MC4R barr conf: 5; MOR-DOR barr ag: 7

How did O=C(NCc1ccco1)c1ccc2sc([C@@H]3O[C@H](CO)[C@H](O)[C@H](O)[C@H]3O)nc2c1 do in these assays?
MC4R antag cAMP: 3; MC4R ag barr: -1; HTR2A ag: 4

What do the screens show for `O=C(Nc1ccc2c(c1)OCO2)c1nn(-c2ccccc2)c(=O)c2ccccc12`?
MIN6 prolif: 0; TMEM16A inh: inactive; TMEM16A act: inactive; MC4R antag cAMP: 6; MC4R ag barr: 11*; HTR2A ag: -6; MC4R barr conf: -2; MOR-DOR barr ag: 3

How did O=C(CS(=O)(=O)c1ccccc1)Nc1ncc([N+](=O)[O-])s1 do in these assays?
MIN6 prolif: -3; TMEM16A inh: inactive; TMEM16A act: inactive; MC4R antag cAMP: 12; MC4R ag barr: -2; HTR2A ag: 1

How did CCOC(=O)C1=C(c2ccccc2)NC(N)=NC1c1ccc(OCc2ccc(Cl)cc2)c(OC)c1 (centres undefined) do in these assays?
MIN6 prolif: -7; TMEM16A inh: inactive; TMEM16A act: inactive; MC4R antag cAMP: 10; MC4R ag barr: 12*; HTR2A ag: -2; MC4R barr conf: 11*; MOR-DOR barr ag: 17

How did CCCCNC(=O)C1C(c2ccc(C(F)(F)F)cc2)=Nc2ccccc2N1C(=O)c1ccc2nc(C)[nH]c2c1 (centres undefined) do in these assays?
HTR2A ag: -8

What do the screens show for `O=C(COC(=O)/C=C/c1cccc(Cl)c1)Nc1ccc(N2CCOCC2)cc1`?
MIN6 prolif: -1; TMEM16A act: inactive; MC4R antag cAMP: -3; MC4R ag barr: 9.8*; HTR2A ag: 1; MC4R barr conf: 0; MOR-DOR barr ag: 8

Results for Cc1ccc(CNC(=O)c2cccc(OCc3c(C)noc3C)c2)cc1 ?
MIN6 prolif: -4; TMEM16A inh: inactive; TMEM16A act: inactive; MC4R antag cAMP: 4; MC4R ag barr: -2; HTR2A ag: -13

How did CC(=O)NC12CC3CC(C1)CC(C(=O)N1CCN(S(=O)(=O)c4cccc(C(F)(F)F)c4)CC1)(C3)C2 do in these assays?
MIN6 prolif: -2; TMEM16A inh: inactive; TMEM16A act: inactive; MC4R antag cAMP: 8; MC4R ag barr: -1; HTR2A ag: -10

How did COc1ccc(NC(=O)COC(=O)c2ccc3c(c2)OCO3)c(OC)c1 do in these assays?
MIN6 prolif: 1; TMEM16A act: inactive; MC4R antag cAMP: 14; MC4R ag barr: 14*; HTR2A ag: 1; MC4R barr conf: -2; MOR-DOR barr ag: 4

What do the screens show for `O=C(Nc1cccc(-c2nc3cccnc3s2)c1)C1c2ccccc2Oc2ccccc21`?
MIN6 prolif: -3; TMEM16A act: inactive; MC4R antag cAMP: 2; MC4R ag barr: 10*; HTR2A ag: 5; MC4R barr conf: 3; MOR-DOR barr ag: 8

What do the screens show for `COC(=O)c1ccc2nc(-c3ccco3)c(Cc3ccc(OC)cc3C)n2c1`?
HTR2A ag: 4

Screens: PubChem BioAssay, several laboratories
